Assay results from different studies.
Lines come from different studies, so protocols differ.
Target: Cyclin-dependent kinase-like 3 (CDKL3, Homo sapiens, UniProt Q8IVW4)

Compound	effect on	technique	tested at	remaining binding [%]
N[C@H]1CCN(c2nccc(-c3cnn4ncccc34)n2)C1	binding		1 µM	100
CCCCN(CCCC)C(=O)CN1C[C@H](c2cc(OC)c3c(c2)OCO3)[C@@H](C(=O)O)[C@@H]1CC(C)(C)CCC	cell-free assay	competition with immobilised ligand	1 µM	100
CNC(=O)[C@@H]1CC[C@@H](n2c(-c3ccc4cnccc4c3)nc3ccc(C(=O)NCc4cccc(C(N)=O)c4)cc32)C1	binding	competition with immobilised ligand	1 µM	96
CC(C)(O)c1cncc(-c2nc3ccc(F)cc3n2C2CC2)c1	cell-free assay	competition with immobilised ligand	1 µM	84
CCN1CCN(Cc2ccc(C(=O)Nc3ccc(C)c(Oc4ccc5c(c4)CC(=O)N5)c3)cc2C(F)(F)F)CC1	binding	competition with immobilised ligand	1 µM	86
CN(c1ccnc(CNc2nc(Nc3ccc4c(c3)CC(=O)N4)ncc2C(F)(F)F)n1)S(C)(=O)=O	cell-free assay	competition with immobilised ligand	1 µM	78
Nc1ncc2c(n1)-c1c([nH]c3ccc(C#CC4CC4)cc13)CCCC2	binding	competition with immobilised ligand	1 µM	83
CC(C)CC(=O)N1CCc2nc(-c3ccc(Br)cc3)nc(N(C)Cc3ccccc3)c2C1	cell-free assay	competition with immobilised ligand	0.1 µM	89
CN(CCCC(F)(F)F)c1nccc(-c2cnn3ncccc23)n1	binding		1 µM	100
CO[C@@H](C)c1c(Nc2ccc([C@H](N(C)C(=O)C3CCS(=O)(=O)CC3)C(F)(F)F)cc2)cnc2cc(Cl)nn12	cell-free assay	competition with immobilised ligand	1 µM	73
O=C(c1ccc(Nc2ncc(Cl)c(-c3cc4ccccc4s3)n2)cc1)N1CCC(N2CCCC2)CC1	binding	competition with immobilised ligand	1 µM	47
CNCc1ccccc1-c1csc([C@@H](C)Nc2nc(C)nc3cc(OC)c(OC)cc23)c1	cell-free assay	competition with immobilised ligand	1 µM	99
COc1ncc2cc3ccccc3nc2c1C#N	binding	competition with immobilised ligand	5 µM	85
C[C@H]1CCN(c2nccc(-c3cnn4ncccc34)n2)C1	binding		1 µM	85
O=C(NCCCN1CCOCC1)c1ccc(Nc2nccc(-c3cc4ccccc4s3)n2)cc1	binding	competition with immobilised ligand	1 µM	89
c1cncc(-c2cccc(Nc3nccc(NC4CCCCC4)n3)c2)c1	binding	competition with immobilised ligand	10 µM	100
COc1ccnn2ncc(-c3ccnc(N(C)C)n3)c12	binding		1 µM	94
O=C(Nc1c[nH]nc1C(=O)NC1CCNCC1)c1cc(F)cc(F)c1	binding	competition with immobilised ligand	1 µM	100
Cc1cnn2ncc(-c3ccnc(N(C)C)n3)c2c1	binding		1 µM	86
Cc1cnc(Nc2ccc(C(=O)N3CCC(N4CCCC4)CC3)cc2)nc1-c1cc2ccccc2s1	binding	competition with immobilised ligand	1 µM	89
